Reference: ChEMBL document CHEMBL4138314, “Synthesis and Evaluation of N-Phenyl-3-sulfamoyl-benzamide Derivatives as Capsid Assembly Modulators Inhibiting Hepatitis B Virus (HBV)” (J Med Chem, 2018)
≈ marks a conversion by molar mass, not a printed value.

How the values were obtained:
[1] = Drug metabolism in human liver microsomes at 1 uM after 15 mins by LC-MS/MS analysis; type: ADME, microsome; settings: read-out: Drug metabolism
In short: (§1)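 Compound incubated 15 min with human or mouse liver microsomes; stability expressed as percent turnover (metabolised) at 15 min.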

[2] = Cytotoxicity against human HepG2 cells after 4 days by resazurin assay; type: cell-based
Hepatitis B virus = assay: Antiviral activity against Hepatitis B virus infected in human HepG2.117 cells assessed as inhibition of viral DNA level after 3 days by real time PCR; type: functional, organism-based; settings: HepG2.117, 72 h
[3] = Drug metabolism in mouse liver microsomes at 1 uM after 15 mins by LC-MS/MS analysis; type: ADME, microsome; settings: read-out: Drug metabolism; in short: as §1
HBV genotype D = assay: Antiviral activity against HBV genotype D infected in human HepG2.2.15 cells assessed as inhibition of viral DNA level treated twice for 3 days measured after 6 days by real time PCR; type: functional, organism-based; settings: Hepatitis B virus
[4] = Kinetic solubility of the compound at pH 7.4 after 4 hrs by UPLC-UV analysis; type: physicochemical; settings: buffer, read-out: Kinetic_solubility

| Compound | metabolised at 0.25 h, 1 µM [1] | EC50 (Hepatitis B virus) | metabolised at 0.25 h, 1 µM [3] | EC50 (HBV genotype D) | solubility kinetic at 4 h [4] | CC50 at 96 h [2] |
| --- | --- | --- | --- | --- | --- | --- |
| CC[C@H](C)NS(=O)(=O)c1cccc(C(=O)Nc2ccc(F)cc2)c1 | 18% | 8630 nM | 82% | 750 nM | 92 µM (≈ 32.2 µg/mL) | 39600 nM |
| CC(C)NS(=O)(=O)c1cccc(C(=O)Nc2ccc(F)cc2)c1 | 16% | 960 nM | 61% | 740 nM | > 100 µM | 57500 nM |
| O=C(Nc1ccc(F)cc1)c1cccc(S(=O)(=O)N[C@H]2CCOC2)c1 | 32% | 1360 nM | 29% | 540 nM | > 100 µM | > 100000 nM |
| O=C(NC1CCCCC1)c1cc(S(=O)(=O)NC2CCCCC2)ccc1F |  | > 25000 nM |  | 28800 nM |  | > 25000 nM |
| O=C(Nc1ccc(F)cc1)c1cccc(S(=O)(=O)N2CCCC2)c1 | 44% | 3030 nM | 96% | 4530 nM | 48 µM (≈ 16.7 µg/mL) | 96900 nM |
| CCC(CC)NS(=O)(=O)c1cccc(C(=O)Nc2ccc(F)cc2)c1 | 53% | 3630 nM | 99% | 750 nM | 15 µM (≈ 5.47 µg/mL) | 40300 nM |
| O=C(Nc1ccc(F)cc1)c1cccc(S(=O)(=O)N[C@@H]2CCOC2)c1 | 21% | 2030 nM | 24% | 1180 nM | > 100 µM | > 100000 nM |
| O=C(Nc1ccc(F)cc1)c1cccc(NS(=O)(=O)C2CCCC2)c1 | 4% | 1200 nM | 93% | 1200 nM | 92 µM (≈ 33.3 µg/mL) | > 50000 nM |
| CC[C@@H](C)NS(=O)(=O)c1cccc(C(=O)Nc2ccc(F)cc2)c1 | 21% | 890 nM | 88% | 340 nM | 59 µM (≈ 20.7 µg/mL) | 46000 nM |
| O=C(Nc1ccc(F)cc1)c1cc(S(=O)(=O)NC2CCCC2)ccc1F | 36% | 660 nM | 77% | 360 nM | 82 µM (≈ 31.2 µg/mL) | > 25000 nM |
| CN(C1CCCC1)S(=O)(=O)c1cccc(C(=O)Nc2ccc(F)cc2)c1 | 98% | 11100 nM | 100% | 2600 nM | 19 µM (≈ 7.15 µg/mL) | 23800 nM |

Continued, in another order:

| metabolised at 0.25 h, 1 µM [1] | EC50 (Hepatitis B virus) | metabolised at 0.25 h, 1 µM [3] | EC50 (HBV genotype D) | solubility kinetic at 4 h [4] | Compound | CC50 at 96 h [2] |
| --- | --- | --- | --- | --- | --- | --- |
| 50% | 600 nM | 91% | 470 nM | 83 µM (≈ 30.1 µg/mL) | O=C(Nc1ccc(F)cc1)c1cccc(S(=O)(=O)NC2CCCC2)c1 | 32700 nM |
| 88% | 430 nM | 100% | 270 nM | 57 µM (≈ 20.7 µg/mL) | O=C(Nc1cccc(F)c1)c1cccc(S(=O)(=O)NC2CCCC2)c1 | > 25000 nM |
| 91% | > 25000 nM | 100% | 8000 nM | 22 µM (≈ 8.28 µg/mL) | O=C(Nc1cccc(S(=O)(=O)NC2CCCCC2)c1)c1ccc(F)cc1 | > 25000 nM |
| 51% | 900 nM | 99% | 830 nM | 84 µM (≈ 29.3 µg/mL) | O=C(Nc1ccc(F)cc1)c1cccc(S(=O)(=O)NC2CCC2)c1 | 57700 nM |
| 67% | 15300 nM | 99% | 1990 nM | 12 µM (≈ 4.52 µg/mL) | Cc1ccc(NC(=O)c2cccc(S(=O)(=O)NC3CCCC3)c2)cc1F | > 25000 nM |
| 14% | 1670 nM | 48% | 930 nM | > 100 µM | O=C(Nc1ccc(F)cc1)c1cccc(S(=O)(=O)NC2CCOCC2)c1 | > 100000 nM |
